EPA's CvTdb concentration-time database

Assays:
[1] = tested on: Rat; experiment: concentration in liver after dosing; details: 864 h; dosed: Perfluorooctane Sulfonate; 2 mg/kg; oral; Female; Harlan Sprague Dawley
[2] = tested on: Rat; experiment: concentration in plasma after dosing; details: dosed: Perfluorooctane Sulfonate, 2 mg/kg, iv, Female, F344
[3] = tested on: Rat; experiment: concentration in brain after dosing; details: 24 h; dosed: Perfluorooctane Sulfonate; 2 mg/kg; oral; Female; Harlan Sprague Dawley
[4] = tested on: Rat; experiment: concentration in kidney after dosing; details: 6 h; dosed: Perfluorooctane Sulfonate; 20 mg/kg; oral; Female; F344
[5] = tested on: Rat; experiment: concentration in liver after dosing; details: 1848 h; dosed: Perfluorooctane Sulfonate; 20 mg/kg; oral; Female; F344
[6] = tested on: Rat; experiment: concentration in plasma after dosing; details: dosed: Perfluorooctane Sulfonate, 2 mg/kg, iv, Female, F344; remark: listed apart in the source
[7] = tested on: Rat; experiment: concentration in kidney after dosing; details: 1848 h; dosed: Perfluorooctane Sulfonate; 20 mg/kg; oral; Male; Harlan Sprague Dawley
[8] = tested on: Rat; experiment: concentration in liver after dosing; details: 1848 h; dosed: Perfluorooctane Sulfonate; 2 mg/kg; oral; Female; Harlan Sprague Dawley
[9] = tested on: Rat; experiment: concentration in kidney after dosing; details: 6 h; dosed: Perfluorooctane Sulfonate; 20 mg/kg; oral; Female; F344; remark: listed apart in the source
[10] = tested on: Rat; experiment: concentration in plasma after dosing; details: dosed: Perfluorooctane Sulfonate, 2 mg/kg, iv, Female, Harlan Sprague-Dawley
[11] = tested on: Rat; experiment: concentration in plasma after dosing; details: dosed: Perfluorooctane Sulfonate, 2 mg/kg, iv, Male, F344
[12] = tested on: Rat; experiment: concentration in plasma after dosing; details: dosed: Perfluorooctane Sulfonate, 2 mg/kg, iv, Male, F344; remark: listed apart in the source
[13] = tested on: Rat; experiment: concentration in brain after dosing; details: 24 h; dosed: Perfluorooctane Sulfonate; 2 mg/kg; oral; Female; Harlan Sprague Dawley; remark: listed apart in the source
[14] = tested on: Rat; experiment: concentration in brain after dosing; details: 6 h; dosed: Perfluorooctane Sulfonate; 20 mg/kg; oral; Female; F344
[15] = tested on: Rat; experiment: concentration in plasma after dosing; details: 4 h; dosed: Gemfibrozil; 4.29 mg/kg; oral; Male; Sprague-Dawley
[16] = tested on: Rat; experiment: concentration in plasma after dosing; details: 10 min; dosed: Gemfibrozil; 4.29 mg/kg; oral; Male; Sprague-Dawley
[17] = tested on: Rat; experiment: concentration in plasma after dosing; details: 4 h; dosed: Gemfibrozil; 100 mg/kg; oral; Male; Sprague-Dawley
[18] = tested on: Rat; experiment: concentration in liver after dosing; details: 12 h; dosed: Perfluorohexanoic Acid; 80 mg/kg; oral; Male; Harlan Sprague Dawley
[19] = tested on: Rat; experiment: concentration in kidney after dosing; details: 6 h; dosed: Perfluorohexanoic Acid; 80 mg/kg; oral; Male; Harlan Sprague Dawley
[20] = tested on: Rat; experiment: concentration in liver after dosing; details: 3 h; dosed: Perfluorohexanoic Acid; 80 mg/kg; oral; Female; Harlan Sprague Dawley
[21] = tested on: Rat; experiment: concentration in plasma after dosing; details: 1 h; dosed: Perfluorohexanoic Acid; 80 mg/kg; oral; Male; Harlan Sprague Dawley
[22] = tested on: Rat; experiment: concentration in plasma after dosing; details: 0.75 h; dosed: Perfluorohexanoic Acid; 40 mg/kg; iv; Female; Harlan Sprague-Dawley
[23] = tested on: Rat; experiment: concentration in kidney after dosing; details: 1 h; dosed: Perfluorohexanoic Acid; 80 mg/kg; oral; Male; Harlan Sprague Dawley
[24] = tested on: Rat; experiment: concentration in liver after dosing; details: 6 h; dosed: Perfluorohexanoic Acid; 80 mg/kg; oral; Female; Harlan Sprague Dawley
[25] = tested on: Rat; experiment: concentration in kidney after dosing; details: 6 h; dosed: Perfluorohexanoic Acid; 80 mg/kg; oral; Male; Harlan Sprague Dawley; remark: listed apart in the source
[26] = tested on: Rat; experiment: concentration in plasma after dosing; details: 0.75 h; dosed: Perfluorohexanoic Acid; 40 mg/kg; iv; Female; Harlan Sprague-Dawley; remark: listed apart in the source
[27] = tested on: human; experiment: concentration in blood after dosing; negative times count back from the end of exposure; details: dosed: trichloroethylene, 100 ppm, inhalation, person
Procedure, shortened: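 Data points giving concentration or amount against time came from published in vivo toxicokinetic studies and from two structured collections. PubMed searching, classifier screening and manual review located the studies. Most points were digitised from plot screenshots using WebPlotDigitizer, the rest were copied from tables, and all keep their reported units.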

[28] = tested on: Rat; experiment: concentration in kidney after dosing; details: 1 h; dosed: Fluorotelomer alcohol 8+2; 80 mg/kg; oral; Female; Harlan Sprague Dawley
[29] = tested on: Rat; experiment: concentration in plasma after dosing; details: 192 h; dosed: 678-39-7; 40 mg/kg; iv; Male; F344
[30] = tested on: Rat; experiment: concentration in brain after dosing; details: 1 h; dosed: Fluorotelomer alcohol 8+2; 24 mg/kg; oral; Male; Harlan Sprague Dawley
[31] = tested on: Rat; experiment: concentration in plasma after dosing; details: 0.75 h; dosed: 2-Methyltetrahydrofuran; 40 mg/kg; iv; Male; Harlan Sprague Dawley
[32] = tested on: Rat; experiment: concentration in plasma after dosing; details: 0.75 h; dosed: 2-Methyltetrahydrofuran; 40 mg/kg; iv; Male; Harlan Sprague Dawley; remark: listed apart in the source
[33] = tested on: Rat; experiment: concentration in plasma after dosing; details: 0.2 h; dosed: 2-Methyltetrahydrofuran; 40 mg/kg; iv; Male; Harlan Sprague Dawley

O=S(=O)([O-])C(F)(F)C(F)(F)C(F)(F)C(F)(F)C(F)(F)C(F)(F)C(F)(F)C(F)(F)F [Perfluorooctane Sulfonate]
Details	concentration in brain [ng/g]	concentration in kidney [ng/g]	concentration in liver [ng/g]
[1]	–	–	11100
[3]	800	–	–
[4]	–	133000	–
[5]	–	–	55400
[7]	–	10200	–
[8]	–	–	5940
[9]	–	152000	–
[13]	920	–	–
[14]	3430	–	–

Details	concentration in plasma [ng/mL]
[2], 6 h	4910
[2], 528 h	2900
[2], 3216 h	277
[6], 5 min	5590
[6], 192 h	4170
[6], 1704 h	940
[10], 5 min	5920
[10], 24 h	5370
[11], 12 h	4020
[11], 1200 h	875
[12], 12 h	4350
[12], 864 h	995
[12], 3216 h	99.5

Cc1ccc(C)c(OCCCC(C)(C)C(=O)O)c1 [Gemfibrozil]
Details	concentration in plasma [ng/mL]
[15]	596
[16]	606
[17]	6150

O=C(O)C(F)(F)C(F)(F)C(F)(F)C(F)(F)C(F)(F)F [Perfluorohexanoic Acid]
Details	concentration in kidney [ng/g]	concentration in liver [ng/g]	concentration in plasma [ng/mL]
[18]	–	1910	–
[19]	10600	–	–
[20]	–	14700	–
[21]	–	–	152000
[22]	–	–	113
[23]	79900	–	–
[24]	–	6260	–
[25]	16900	–	–
[26]	–	–	1570

ClC=C(Cl)Cl [trichloroethylene]
[27]
Details	concentration in blood [ng/mL]
0 h, duration: 6 hr	1310
0.2145 h, duration: 4 hr	2070
0.2337 h, duration: 4 hr	1290
0.4864 h, duration: 4 hr	1450
0.9849 h, duration: 4 hr	714
0.9924 h, duration: 4 hr	513
1.967 h, duration: 4 hr	333
1.979 h, duration: 4 hr	268
3.961 h, duration: 4 hr	170
18 h, duration: 6 hr	1100
22 s, duration: 4 hr	1870
24 h, duration: 6 hr	562
29.5 min, duration: 4 hr	851
42 h, duration: 6 hr	1490
48 h, duration: 6 hr	1230
66 h, duration: 6 hr	2060
72 h, duration: 6 hr	1320
90 h, duration: 6 hr	1660
96 h, duration: 6 hr	1370
160 h, duration: 6 hr	921

concentration in blood [ng/mL], [27], during exposure
Details	-6 h	-3.502 h	-3.499 h	-3.014 h	-3.003 h	-2.006 h	-1.997 h	-1.011 h	-1.009 h
duration: 4 hr	–	1670	881	1250	2120	2530	1520	1690	2830
duration: 6 hr	11.9	–	–	–	–	–	–	–	–

O=C(O)CCC(F)(F)C(F)(F)C(F)(F)C(F)(F)C(F)(F)C(F)(F)C(F)(F)F [Fluorotelomer acid 7+3]
Details	concentration in brain [ng/g]	concentration in kidney [ng/g]	concentration in plasma [ng/mL]
[28]	–	584	–
[29]	–	–	49.7
[30]	128	–	–

CC1CCCO1 (centres undefined) [2-Methyltetrahydrofuran]
Details	concentration in plasma [ng/mL]
[31]	26900
[32]	31600
[33]	36100
